Measles CPE: protection of cells from measles virus | Measles virus-infected cells, CPE protection, absorbance | protection (pct of control), % at 4 µM | actives 1.5% (n = 140,000) | AID 841; in the data active = protection mostly above about 24%, no sharp cut-off; inactive = mostly below about 26%
FLuc act counter: affects firefly luciferase, flagging false hits in luciferase stimulation screens; AID 1027; activation factor at 10 µM; ATPlite luciferase biochemical, luminescence, 10 min; 0 = ATP-free wells, 1 = DMSO control; P08659; 200,000 tested, under 10 active;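 active = luciferase activation factor, scaled between plate controls, of at least 2 with compound at 10 µM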
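test system = cell-free luciferase reagent | medium = PBS as buffer for the ATP substrate | dosing = test compounds dosed from 2 mM stocks in 100% DMSO | incubation = 10 min at ambient temperature | detection = luminescence measurement of luciferase light output | benchmarks = low control with PBS replacing ATP, high control enzyme plus ATP without compound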
ABCB1 block: inhibitors of human ABCB1 transporter, ABCG2 counter-screen | P08183 | actives 0.067% (n = 190,000) | inhibition, % at 6.6 µM | CCRF-Adr cells, JC-1 efflux, flow cytometry; in the data active = inhibition above about 40%;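 note: 0% = vehicle and 100% = reference inhibitor; higher value means more JC-1 retained so stronger ABCB1 efflux block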
FLuc inh counter: inhibits firefly luciferase, flagging false hits in luciferase inhibition screens; P08659; ATPLite firefly luciferase biochemical luminescence, 10 min; inhibition, % at 10 µM; actives 1.5% (n = 200,000); AID 1006;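 active = inhibition above about 50% when tested at 10 µM, limit read from the data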
ABCG2 inh: inhibitors of human ABCG2 transporter, ABCB1 counter-screen. actives 0.1% (n = 190,000). inhibition, % at 6.6 µM. IgMXP3 cells, JC-1 efflux, flow cytometry;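 active = inhibition above 80%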;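 note: 0% = DMSO and 100% = nicardipine control wells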
Target sequence (Q9UNQ0 whole entry, looked up): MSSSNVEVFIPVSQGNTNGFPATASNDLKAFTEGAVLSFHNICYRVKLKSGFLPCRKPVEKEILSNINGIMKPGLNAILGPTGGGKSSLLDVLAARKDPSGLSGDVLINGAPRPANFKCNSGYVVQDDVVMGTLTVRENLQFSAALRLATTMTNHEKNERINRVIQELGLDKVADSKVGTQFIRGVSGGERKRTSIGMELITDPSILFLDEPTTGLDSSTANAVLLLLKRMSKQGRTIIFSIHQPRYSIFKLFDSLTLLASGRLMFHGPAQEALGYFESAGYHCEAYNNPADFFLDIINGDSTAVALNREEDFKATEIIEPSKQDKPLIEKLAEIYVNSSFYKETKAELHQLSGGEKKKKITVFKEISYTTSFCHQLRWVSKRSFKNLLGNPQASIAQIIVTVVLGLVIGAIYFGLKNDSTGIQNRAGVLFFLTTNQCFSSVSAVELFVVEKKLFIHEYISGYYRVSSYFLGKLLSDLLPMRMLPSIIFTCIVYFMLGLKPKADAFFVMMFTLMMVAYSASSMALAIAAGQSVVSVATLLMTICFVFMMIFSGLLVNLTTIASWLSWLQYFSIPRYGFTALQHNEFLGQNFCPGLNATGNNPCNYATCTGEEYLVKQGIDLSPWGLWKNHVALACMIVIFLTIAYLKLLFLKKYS
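Test system: ABCG2 IgMXP3 and barcoded ABCB1 CCRF-Adr cell mix; Schedule: cells with compound and JC-1, 10 min at 25 °C, rotating, no wash; Technique: flow cytometry of retained JC-1 fluorescence; Measure: % inhibition of efflux relative to nicardipine and DMSO; Controls: nicardipine high and DMSO low controls.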
DTT redox prof: compounds producing H2O2 with reducing agent – biochemical, NIH compound library profiling, artefact control for MLSCN library redox annotation, primary screen. DTT-dependent redox cycling H2O2, phenol red/HRP absorbance; 100% = 100 µM peroxide control, 0% = buffer. activation, % at 10 µM. actives 0.03% (n = 200,000);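 active = activation of at least 50% relative to the plate's high and low controls in the primary single-dose screen; inactive = activation below 50%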;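 note: compound incubated with DTT at 0.8 mM final as the reducing agent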
* marks the source's active call; other numbers are inactive results; · = not tested or not shown. Most compounds without a hit are left out; they make up all but 2.7% or so of the library.

SMILES	Measles CPE	FLuc act counter	ABCB1 block	FLuc inh counter	ABCG2 inh	DTT redox prof
COc1cccc(NC(=O)CN(C)C(C)C(=O)Nc2ccc(S(=O)(=O)N3CCCC3)cc2)c1 (configuration not stated)	·	1	1	-4	6	-2
COc1ccc(N2CCN(CCCn3c(=S)[nH]c4ncccc4c3=O)CC2)cc1	25*	1.1	1	-6	10	0
COc1ccc(C(=O)n2c(-c3ccco3)nc3ccccc32)cc1	8	1	1	3	11	0
CC(=O)C(=Cc1cn(-c2ccccc2)nc1-c1ccccc1)C(C)=O	·	1.1	1	-6	11	0
O=C(c1ccco1)N(CCC(c1ccccc1)c1ccco1)Cc1ccc(F)cc1 (configuration not stated)	37*	1	1	-3	2	-4
CCOC(=O)c1ccc(NC(=O)Cn2nnc(-c3ccccc3F)n2)cc1	1	1.1	0	-5	-1	0
COc1ccc(-c2nc3ccc([N+](=O)[O-])cc3[nH]2)cc1	21	0.6	0	44	14	0
O=C(COC(=O)c1n[nH]c2ccccc12)Nc1ccc(S(=O)(=O)N2CCCC2)cc1	71*	1.1	0	-6	0	2
CCOC(=O)C(C)Sc1ccc2nnc(CCNS(=O)(=O)c3ccccc3)n2n1 (configuration not stated)	·	1	1	-3	4	1
CCN(CC)c1c([N+](=O)[O-])c(=O)oc2ccccc12	·	1	0	-4	3	0
CCc1ccc(-c2ccc(SCC(=O)Nc3nnc(C)s3)nn2)cc1	·	0.1	2	85*	6	-1
COc1cc(C(=O)Nc2ccc(N(C)C)cc2)cc(OC)c1OC	15	0.9	0	8	1	0
O=C(COc1ncnc2ccccc12)N1CCN(S(=O)(=O)c2ccc(Cl)cc2)CC1	4	1.1	0	-6	1	-1
Oc1cccc(-c2nc3ccc4ccccc4c3c3c2CCC3)c1	1	1	0	4	1	0
Cc1ncc(CO)c2cc(C(N)=O)c(=Nc3ccccc3)oc12	48*	1.1	0	-6	0	2
CCc1cc2c(=O)c(-c3ccc4c(c3)OCCO4)coc2cc1OS(C)(=O)=O	8	0.5	5	52*	15	0
COc1cccc(-c2nc(-c3ccccn3)no2)c1OC	6	0.7	0	25	2	1
N#Cc1c(Sc2ncc(C(F)(F)F)cc2Cl)nsc1C/C=N\OCc1c(F)cccc1Cl	3	1	·	-4	·	-3
CCOC(=O)COc1ccc(C(=O)Nc2cccc(Cl)c2C)cc1	·	1.1	1	-8	2	0
COc1ccc(C2=Nc3ccccc3OC2)cc1	19	0.5	0	51*	1	0
Cc1nn(-c2ccccc2)c(Cl)c1/C=N/NC(=O)c1ccc(NS(=O)(=O)c2cccs2)cc1	·	0.3	0	71*	2	0
C=CCNc1sc(C(=O)c2ccc(Br)s2)c(N)c1C#N	3	1	0	-2	-1	1
CCn1cnc2cc(NC(=O)c3cccs3)ccc21	·	0.5	1	51*	5	0
O=C(Nc1ccccc1C(=O)O)c1ccccc1	4	0.9	0	7	0	0
CC(C)N=c1scc(-c2cccs2)n1/N=C/c1ccc(O)c(O)c1O	14	0.9	-2	15	-20	1
SMILES	Measles CPE	FLuc act counter	ABCB1 block	FLuc inh counter	ABCG2 inh	DTT redox prof
Cc1cc(=O)n2[nH]c(-c3ccc(F)cc3)nc2n1	4	0.3	0	66*	0	0
Cc1cc(N2CCOCC2)ccc1/C=C\[N+](=O)[O-]	6	1	0	1	4	0
COc1ccc(Cl)cc1NC(=O)CN(C)CC(=O)NC(C)c1ccccc1 (configuration not stated)	·	1	2	-1	6	-2
CC(/C=N/NC(=O)Cc1cccs1)=C\c1ccccc1	4	0.9	1	12	2	1
Clc1cccc(Cl)c1Cn1cnc2c(N3CCCCCC3)ncnc21	33*	1	1	-5	25	0
CC(C)n1c(O)c(N=NC(=O)Cc2csc(N3CCOCC3)n2)c2ccccc21	·	1.1	2	-5	10	-1
C/C(=N\NC(=O)c1cc(Br)ccc1O)c1cccs1	·	0.4	-1	65*	-1	0
Cc1cc(C(=O)Nc2sc3c(c2C#N)CCCC3)no1	1	0.2	0	84*	2	0
CCCn1c(SCC(=O)O)nc2ccccc21	16	1	1	-3	2	-3
Cc1cc(C(=O)C[N+]2(C)CCOCC2)c(C)n1-c1ccc(Br)cc1	·	1.1	0	-5	-1	1
COc1cc2ccccc2cc1C(=O)NCC(c1cccs1)N(C)C (configuration not stated)	·	0.4	0	64*	1	-1
Cc1nn(Cc2ccccc2)c(Cl)c1/C=C1\NC(=S)NC1=O	·	1	0	1	2	0
O=C(Nc1nc2ccc([N+](=O)[O-])cc2s1)c1ccco1	·	0.6	0	40	1	0
O=c1c2c3c(sc2nc2n1CCC2)CCC3	36*	1	0	1	0	1
Cc1cc(C)c(Cc2c(C)nc3c(C(=O)NCc4ccco4)cnn3c2C)c(C)c1	38	1.1	2	-7	23	0
O=C(Cn1cnc2c(cnn2-c2ccccc2)c1=O)Nc1ccc(S(=O)(=O)N2CCOCC2)cc1	12	1.1	1	-8	10	0
O=C(N/N=C/c1ccc[nH]1)c1ccc(Cl)cc1	9	0.4	0	57*	1	0
CCN(C(=O)c1ccco1)c1nnc(-c2ccc(OC)cc2)s1	11	0.1	1	85*	4	1
Cc1cccc(OCCN2CSC(=S)N(C)C2)c1	4	1.1	0	-9	-1	-1
Cc1nnc(NC(=O)CSc2ccc(-c3ccc(Cl)cc3)nn2)s1	·	0.9	0	6	2	-2
CC(=O)Nc1ccc(SCC(=O)c2cc(C)n(Cc3cccs3)c2C)cc1	4	1	0	1	0	-2
CCCCCCNC(=O)C(C#N)c1nc2ccccc2nc1N1CCCC1 (configuration not stated)	4	1	1	-5	4	1
OC1(c2ccc(F)cc2)CCN(Cc2nnnn2Cc2cccs2)CC1	10	1	0	-3	1	1
Cn1c(NC(=O)c2ccccc2)c(-c2ccccn2)c(=O)c2ccccc21	10	1	2	-1	6	0
